Test results reported in ChEMBL document CHEMBL2390866, “Novel pyrimidoazepine analogs as serotonin 5-HT(2A) and 5-HT(2C) receptor ligands for the treatment of obesity” (Eur J Med Chem, 2013).

Tests used:
[1] = biological target: T1, 5-hydroxytryptamine receptor 2A (Homo sapiens, UniProt P28223); assay: Displacement of [3H]-ketanserin from human recombinant 5HT-2A receptor expressed in CHOK1 cell membranes after 60 mins; design: species or system CHO-K1
How it was run: (§1)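 Buffer was 50 mM Tris-HCl pH 7.4 with 5 mM CaCl2 and 0.1% ascorbic acid. Test compound added at a range of concentrations.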

[2] = biological target: T2, 5-hydroxytryptamine receptor 2C (Homo sapiens) (UniProt P28335); assay: Displacement of [3H]-mesulergine from human recombinant 5HT-2C receptor expressed in CHOK1 cell membranes at 10 uM after 30 mins relative to control; conditions: CHO-K1
T2 sequence (whole entry): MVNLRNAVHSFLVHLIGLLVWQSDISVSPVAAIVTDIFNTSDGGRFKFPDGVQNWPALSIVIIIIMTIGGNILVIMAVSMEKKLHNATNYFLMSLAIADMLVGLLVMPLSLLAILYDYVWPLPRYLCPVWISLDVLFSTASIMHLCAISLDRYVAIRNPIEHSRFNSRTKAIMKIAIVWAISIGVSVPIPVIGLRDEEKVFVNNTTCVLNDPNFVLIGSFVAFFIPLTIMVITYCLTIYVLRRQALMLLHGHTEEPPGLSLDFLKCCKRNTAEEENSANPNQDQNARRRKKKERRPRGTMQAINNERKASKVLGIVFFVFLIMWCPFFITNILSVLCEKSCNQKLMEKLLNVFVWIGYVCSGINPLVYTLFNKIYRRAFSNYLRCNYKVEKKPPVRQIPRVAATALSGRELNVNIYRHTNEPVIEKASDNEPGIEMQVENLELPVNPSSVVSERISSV
How it was run: (§2)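 Frozen CHO-K1 membranes expressing recombinant human 5-HT2C incubated with 1 nM [3H]mesulergine in 50 mM Tris-HCl pH 7.4 containing 0.1% ascorbic acid and pargyline. Mianserin defined nonspecific binding.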

[3] = biological target: T1, 5-hydroxytryptamine receptor 2A; assay: Displacement of [3H]-ketanserin from human recombinant 5HT-2A receptor expressed in CHOK1 cell membranes at 10 uM after 60 mins relative to control; conditions: CHO-K1; how it was run: as §1
[4] = biological target: T3, 5-hydroxytryptamine receptor 2C (Homo sapiens, UniProt P28335); assay: Displacement of [3H]-mesulergine from human recombinant 5HT-2C receptor expressed in CHOK1 cell membranes after 30 mins; design: species or system CHO-K1; how it was run: as §2
T3 sequence (P28335 whole entry): T2 sequence (whole entry)

Mus musculus [5] = assay: Antiobesity activity in C57BL/6 mouse assessed as inhibition of body weight gain at 50 mg/kg, ip measured after 2 to 12 hrs relative to vehicle-treated control; format: functional; conditions: C57BL/6, ip, route intraperitoneal
Mus musculus [6] = assay: Antiobesity activity in C57BL/6 mouse assessed as inhibition of food intake at 50 mg/kg, ip measured after 2 to 12 hrs relative to vehicle-treated control; format: functional; conditions: C57BL/6, ip, route intraperitoneal
How it was run: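 Male mice were acclimated 1 week at 23 ± 3 °C and 50 ± 20% humidity, then fasted 24 h. They were dosed once intraperitoneally with vehicle or compound: 50 mg/kg in C57BL/6, or 12.5, 25 or 50 mg/kg in B6.V-Lep^ob/J. Food intake was measured at 2, 6 and 12 h versus vehicle control.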

[7] = biological target: T3, 5-hydroxytryptamine receptor 2C; assay: Agonist activity at serotonin-activated human recombinant 5HT-2C receptor expressed in HEK293 cells assessed as increase in intracellular calcium level after 5 mins measured for 1 min by fluorescence assay; format: functional, cell-based
[8] = biological target: T3, 5-hydroxytryptamine receptor 2C; assay: Antagonist activity at serotonin-activated human recombinant 5HT-2C receptor expressed in HEK293 cells assessed as decrease in intracellular calcium level after 5 mins measured for 1 min by fluorescence assay; format: functional, cell-based; conditions: read-out: EC50 (the source's name)
How it was run: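 Intracellular calcium read on HEK293 cells stably expressing human receptor, seeded 10,000 cells/well and grown 24 h at 37 °C, 5% CO2. Cells were washed with HBSS/20 mM HEPES, then loaded 50 min with Fluo-4 NW dye in HBSS with 2.5 mM probenecid. Compound was added for 5 min at 37 °C, then serotonin; fluorescence followed 1 min. Run in duplicate or quadruplicate, repeated several times; IC50 by nonlinear regression.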

[9] = biological target: T1, 5-hydroxytryptamine receptor 2A; assay: Antagonist activity at serotonin-activated human recombinant 5HT-2A receptor expressed in HEK293 cells assessed as decrease in intracellular calcium level after 5 mins measured for 1 min by fluorescence assay; format: functional, cell-based; conditions: read-out: EC50 (the source's name)
How it was run: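 Cells were washed with HBSS/20 mM HEPES, then loaded 50 min with Fluo-4 NW dye in HBSS with 2.5 mM probenecid. Compound was added for 5 min at 37 °C, then serotonin; fluorescence followed 1 min. Run in duplicate or quadruplicate, repeated several times; IC50 by nonlinear regression.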

T1 sequence (P28223 whole entry): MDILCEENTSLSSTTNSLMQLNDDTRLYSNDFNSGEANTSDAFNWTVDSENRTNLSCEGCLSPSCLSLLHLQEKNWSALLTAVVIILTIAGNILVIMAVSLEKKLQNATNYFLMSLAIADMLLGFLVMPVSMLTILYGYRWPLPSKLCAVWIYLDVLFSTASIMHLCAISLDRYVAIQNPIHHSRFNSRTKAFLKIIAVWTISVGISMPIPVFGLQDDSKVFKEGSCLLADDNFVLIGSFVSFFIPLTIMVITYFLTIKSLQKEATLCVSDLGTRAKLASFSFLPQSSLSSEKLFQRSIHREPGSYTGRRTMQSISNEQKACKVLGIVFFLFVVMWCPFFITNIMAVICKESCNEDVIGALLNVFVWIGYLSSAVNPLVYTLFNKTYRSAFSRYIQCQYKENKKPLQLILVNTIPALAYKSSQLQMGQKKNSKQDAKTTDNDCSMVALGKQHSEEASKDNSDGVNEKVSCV

IC50 [1] [nM]	inhibition [2] [%]	inhibition [3] [%]	IC50 [4] [nM]	IC50 [8] [nM]	IC50 [9] [nM]	Compound	inhibition in vivo at 50 mg/kg (Mus musculus [5]) [%]	inhibition in vivo at 50 mg/kg (Mus musculus [6]) [%]	EC50 [7] [nM]
57.4	–	–	269	–	–	COc1ccc(Nc2nc(Cc3ccccc3)nc3c2CCNCC3)cc1	–	–	–
163	97	100	494	–	–	OCCN1CCN(c2nc(Nc3ccc(F)cc3)c3cn[nH]c3n2)CC1	–	–	–
> 10000	51	49	7790	–	–	CNc1nc(Nc2ccc(F)cc2)c2cn[nH]c2n1	–	–	–
4500	35	72	> 10000	–	–	Fc1ccc(Nc2nc(NC3CCCC3)nc3[nH]ncc23)cc1	–	–	–
1270	–	–	333	–	96.3	c1ccc(Cc2nc3c(c(N4CCSCC4)n2)CCNCC3)cc1	12	18.4	–
1380	78	93	1730	–	–	COc1ccccc1N1CCN(c2nc(Nc3ccc(F)cc3)c3cn[nH]c3n2)CC1	–	–	–
17.9	96	94	148	–	–	Fc1ccc(Nc2nc(N3CCN(c4ccc(F)cc4)CC3)nc3[nH]ncc23)cc1	–	–	–
5870	67	75	3820	–	–	CC1CC(C)CN(c2nc(Nc3ccc(F)cc3)c3cn[nH]c3n2)C1 (configuration not stated)	–	–	–
1890	80	86	991	–	–	CCN(CC)c1nc(Nc2ccc(Cl)cc2)c2cn[nH]c2n1	–	–	–
696	86	92	1180	–	–	COc1ccc(Nc2nc(N3CCN(c4ccc(F)cc4)CC3)nc3[nH]ncc23)cc1	–	–	–
52.2	96	100	836	–	–	Fc1ccc(Nc2nc(N3CCN(Cc4ccccc4)CC3)nc3[nH]ncc23)cc1	–	–	–
27.2	88	100	416	–	–	Fc1ccc(Nc2nc(N3CCN(c4ccccc4)CC3)nc3[nH]ncc23)cc1	–	–	–
3670	86	83	1500	–	–	CC1CCN(c2nc(Nc3ccc(F)cc3)c3cn[nH]c3n2)CC1	–	–	–
9740	35	51	> 10000	–	–	Fc1ccc(Nc2nc(NCCN3CCOCC3)nc3[nH]ncc23)cc1	–	–	–
5280	28	67	> 10000	–	–	COCCCNc1nc(Nc2ccc(F)cc2)c2cn[nH]c2n1	–	–	–
> 10000	–	–	> 10000	–	2900	CCN(CC)c1nc(N2CCN(C)CC2)nc2c1CCNCC2	9.01	4.17	–
24.2	100	100	85.8	–	–	CN1CCN(c2nc(Nc3ccc(F)cc3)c3cn[nH]c3n2)CC1	–	–	–

The remaining lines, values behind:

Compound	IC50 [1] [nM]	inhibition [2] [%]	inhibition [3] [%]	IC50 [4] [nM]	IC50 [8] [nM]	IC50 [9] [nM]	inhibition in vivo at 50 mg/kg (Mus musculus [5]) [%]	inhibition in vivo at 50 mg/kg (Mus musculus [6]) [%]	EC50 [7] [nM]
COc1cccc(Nc2nc(N3CCN(C)CC3)nc3[nH]ncc23)c1	9.1	100	100	7.8	–	–	–	–	–
CN1CCN(c2nc3c(c(N(C)C)n2)CCNCC3)CC1	> 10000	–	–	> 10000	–	–	12.2	12.5	1200
CCNc1nc(Nc2ccc(F)cc2)c2cn[nH]c2n1	> 10000	23	39	> 10000	–	–	–	–	–
COc1cccc(Nc2nc(N3CCN(C)CC3)nc3c2CCNCC3)c1	> 10000	–	–	2850	2300	–	–	–	–
Fc1ccc(Nc2nc(N3CCCCC3)nc3[nH]ncc23)cc1	2200	89	86	1300	–	–	–	–	–
CNc1nc(N2CCN(C)CC2)nc2c1CCNCC2	> 10000	–	–	> 10000	–	1200	–	–	–
CCN(CC)c1nc(Nc2ccc(C)c(C)c2)c2cn[nH]c2n1	2750	52	85	8490	–	–	–	–	–
C=CCNc1nc(Nc2ccc(F)cc2)c2cn[nH]c2n1	6580	41	60	> 10000	–	–	–	–	–
CCCNc1nc(Nc2ccccc2)c2cn[nH]c2n1	> 10000	29	30	> 10000	–	–	–	–	–
COCCNc1nc(Nc2ccc(F)cc2)c2cn[nH]c2n1	> 10000	18	25	> 10000	–	–	–	–	–
Fc1ccc(Nc2nc(N3CCOCC3)nc3[nH]ncc23)cc1	2620	81	83	2070	–	–	–	–	–
CN1CCN(c2nc3c(c(N4CCOCC4)n2)CCNCC3)CC1	> 10000	–	–	> 10000	–	–	–	–	9600
CCN(CC)c1nc(Nc2cccc(OC)c2)c2cn[nH]c2n1	2080	61	87	5420	–	–	–	–	–
CN1CCN(c2nc3c(c(N4CCSCC4)n2)CCNCC3)CC1	> 10000	–	–	> 10000	–	687	-15	2.1	> 10000
CCNc1nc(Nc2ccccc2)c2cn[nH]c2n1	> 10000	15	6	> 10000	–	–	–	–	–
CN(C)c1nc(Nc2ccc(F)cc2)c2cn[nH]c2n1	4880	66	79	4030	–	–	–	–	–

Compound	IC50 [1] [nM]	inhibition [2] [%]	inhibition [3] [%]	IC50 [4] [nM]	IC50 [8] [nM]	IC50 [9] [nM]	inhibition in vivo at 50 mg/kg (Mus musculus [5]) [%]	inhibition in vivo at 50 mg/kg (Mus musculus [6]) [%]	EC50 [7] [nM]
CCNc1nc(N2CCN(C)CC2)nc2c1CCNCC2	> 10000	–	–	> 10000	–	–	–	–	> 10000
CN1CCN(c2nc(Nc3ccccc3)c3cn[nH]c3n2)CC1	25.1	100	100	86.9	–	–	–	–	–
OCCCNc1nc(Nc2ccc(F)cc2)c2cn[nH]c2n1	> 10000	5	26	> 10000	–	–	–	–	–
COc1cccc(Nc2nc(N3CCN(c4ccc(F)cc4)CC3)nc3[nH]ncc23)c1	350	85	100	1080	–	–	–	–	–
Fc1ccc(Nc2nc(NC3CCCCC3)nc3[nH]ncc23)cc1	3670	62	73	5710	–	–	–	–	–
CN1CCc2nc(N3CCN(C)CC3)nc(Nc3ccc(F)cc3)c2CC1	684	–	–	779	–	–	–	–	–
CCN(CC)c1nc(Nc2ccc(F)cc2)c2cn[nH]c2n1	4530	76	84	3310	–	–	–	–	–
COc1nc(N2CCN(C)CC2)nc2c1CCNCC2	> 10000	–	–	> 10000	–	–	–	–	–
CN1CCN(c2nc3c(c(OCc4ccco4)n2)CCNCC3)CC1	2630	–	–	1260	–	–	–	–	–
Fc1ccc(Nc2nc(NCc3ccccc3)nc3[nH]ncc23)cc1	1270	82	85	2590	–	–	–	–	–
Cc1ccc(CNc2nc(Nc3ccc(F)cc3)c3cn[nH]c3n2)cc1	947	66	93	5830	–	–	–	–	–
CN1CCN(c2nc(Nc3ccc(Cl)cc3)c3cn[nH]c3n2)CC1	28.8	100	100	29.4	–	–	–	–	–
CN1CCN(c2ncc3c(n2)CCNCC3)CC1	> 10000	–	–	> 10000	–	–	–	–	–
Fc1ccc(Nc2nc(Cc3ccccc3)nc3c2CCNCC3)cc1	1.95	–	–	8.5	2.6	–	–	–	–
CCN(CC)c1nc(Nc2ccccc2C)c2cn[nH]c2n1	4580	88	66	242	–	–	–	–	–
